Measurements from ChEMBL document CHEMBL4680127, “Rational design and Structure-Activity relationship of coumarin derivatives effective on HIV-1 protease and partially on HIV-1 reverse transcriptase” (Eur J Med Chem, 2020).

Columns and labels:
[1] = system: Human immunodeficiency virus 1; test: Antiviral activity against wild type HIV1 assessed as inhibitory effect on virus producing cells at 10 uM by cell based inhibition assay; format: functional
In short: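 Late-stage single-round assay: compound at 10 μM was added to the medium of virus-producing cells 5 h after transfection and incubated 48 h. Pseudotyped virus from the supernatant then infected SupT1 cells for 48 h. Luciferase in the newly infected cells gave percent inhibition. Quadruplicate.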

[2] = molecular target: Human immunodeficiency virus type 1 protease (Human immunodeficiency virus 1, UniProt Q72874); test: Inhibition of recombinant HIV1 protease measured assessed as hydrolysis of fluorogenic substrate by FRET assay
In short: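 Wild-type HIV-1 protease activity was read by FRET. Each assay was run in triplicate. IC50 values are means (±1 standard deviation) from three independent experiments.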

[3] = molecular target: T1, Human immunodeficiency virus type 1 reverse transcriptase (Human immunodeficiency virus 1, UniProt Q72547); test: Inhibition of HIV-1BH10 reverse transcriptase expressed in Escherichia coli assessed as polymerization by one-step real time RT-PCR assay
[4] = molecular target: T1, Human immunodeficiency virus type 1 reverse transcriptase; test: Inhibition of HIV-1 NL4-3 reverse transcriptase expressed in Escherichia coli assessed as polymerization by one-step real-time RT-PCR assay
[5] = system: Human immunodeficiency virus 1; test: Antiviral activity against wild type HIV1 assessed as inhibitory effect on virus infected cells at 10 uM by cell based inhibition assay; format: functional
In short: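 Single-round assay of the early stage: SupT1 cells were first infected with pseudotyped HIV-1, then exposed to compound at 10 μM for 48 h. Luciferase activity was measured and expressed as percent inhibition.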

[6] = system: Human immunodeficiency virus 1; test: Antiviral activity against wild type HIV1 infected in human SupT1 cells assessed as inhibitory effect at 100 nM by cell based inhibition assay; format: functional; settings: Human immunodeficiency virus 1, SUP-T1
In short: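 1×10^6 SupT1 cells were infected with HIV-1 NL4-3 by spin infection, with 10 µg/mL polybrene and test agent at 100 nM present during infection. Activity is expressed as percent inhibition of viral growth.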

Row | SMILES | inhibition at 10 µM [1] [%] | IC50 [2] [µM] | IC50 [3] [µM] | IC50 [4] [µM] | inhibition at 10 µM [5] [%] | inhibition at 0.1 µM [6] [%]
1 | CC(C)CN(C[C@@H](O)[C@H](Cc1ccccc1)NC(=O)O[C@H]1CO[C@H]2OCC[C@H]21)S(=O)(=O)c1ccc(N)cc1 | 30.8 | – | – | – | – | –
2 | COc1ccc(S(=O)(=O)N(CC(C)C)C[C@@H](O)[C@H](Cc2ccccc2)NCc2cc(=O)oc3cc(O)ccc23)cc1 | 88.8 | 0.053 | – | – | – | –
3 | COc1ccc(S(=O)(=O)N(CC(C)C)C[C@@H](O)[C@H](Cc2ccccc2)NC(=O)Oc2c3occc3cc3ccc(=O)oc23)cc1 | – | 0.12 | > 1000 | – | – | –
4 | COc1ccc(S(=O)(=O)N(CC(C)C)C[C@@H](O)[C@H](Cc2ccccc2)NC(=O)c2cc3ccc(OC)cc3oc2=O)cc1 | – | 0.0467 | – | 370 | 8.28 | –
5 | CC(C)CN(C[C@@H](O)[C@H](Cc1ccccc1)NC(=O)c1cc2ccc(O)cc2oc1=O)S(=O)(=O)c1ccc(N)cc1 | – | 0.0277 | – | 554 | 27 | –
6 | CC(C)CN(C[C@@H](O)[C@H](Cc1ccccc1)NC(=O)Oc1c2occc2cc2ccc(=O)oc12)S(=O)(=O)c1ccc([N+](=O)[O-])cc1 | – | 1.53 | > 1000 | – | – | –
7 | COc1ccc(S(=O)(=O)N(CC(C)C)C[C@@H](O)[C@H](Cc2ccccc2)NC(=O)Cc2cc(=O)oc3cc(O)ccc23)cc1 | 82.9 | 0.00162 | – | 459 | – | 45.5
8 | CC(C)CN(C[C@@H](O)[C@H](Cc1ccccc1)NC(=O)Cc1cc(=O)oc2cc(N(C)C)ccc12)S(=O)(=O)c1ccc([N+](=O)[O-])cc1 | – | 0.276 | > 1000 | – | 14.7 | –
9 | CC(C)CN(C[C@@H](O)[C@H](Cc1ccccc1)NC(=O)c1cc2ccccc2oc1=O)S(=O)(=O)c1ccc(N)cc1 | – | 0.156 | – | 75.3 | 1.34 | –
10 | CC(C)CN(C[C@@H](O)[C@H](Cc1ccccc1)NCc1cc(=O)oc2cc(O)ccc12)S(=O)(=O)c1ccc([N+](=O)[O-])cc1 | 73.2 | 0.14 | – | – | – | –
11 | CC(C)CN(C[C@@H](O)[C@H](Cc1ccccc1)NC(=O)c1cc2ccccc2oc1=O)S(=O)(=O)c1ccc([N+](=O)[O-])cc1 | – | 0.298 | > 1000 | – | 27.1 | –
12 | COc1ccc2c(CC(=O)N[C@@H](Cc3ccccc3)[C@H](O)CN(CC(C)C)S(=O)(=O)c3ccc([N+](=O)[O-])cc3)cc(=O)oc2c1 | – | 0.0558 | – | 373 | 43.7 | –
13 | CC(C)CN(C[C@@H](O)[C@H](Cc1ccccc1)NC(=O)c1cc2ccc(O)cc2oc1=O)S(=O)(=O)c1ccc([N+](=O)[O-])cc1 | 74 | 0.0621 | – | 189 | 91 | –
14 | COc1ccc(S(=O)(=O)N(CC(C)C)C[C@@H](O)[C@H](Cc2ccccc2)NC(=O)c2cc3ccc(O)cc3oc2=O)cc1 | – | 0.0395 | – | 421 | 12.3 | –
15 | CC(C)CN(C[C@@H](O)[C@H](Cc1ccccc1)NC(=O)Cc1cc(=O)oc2cc(O)ccc12)S(=O)(=O)c1ccc([N+](=O)[O-])cc1 | 73.4 | 0.0111 | – | 367 | 3.91 | –
16 | COc1ccc(S(=O)(=O)N(CC(C)C)C[C@@H](O)[C@H](Cc2ccccc2)NC(=O)c2ccc3oc(=O)ccc3c2)cc1 | 99.5 | 0.00184 | – | 597 | 1.26 | –
17 | CC(C)CN(C[C@@H](O)[C@H](Cc1ccccc1)NC(=O)c1ccc2oc(=O)ccc2c1)S(=O)(=O)c1ccc([N+](=O)[O-])cc1 | 98.5 | 0.0026 | > 1000 | – | – | –
18 | CC(C)CN(C[C@@H](O)[C@H](Cc1ccccc1)NC(=O)Cc1cc(=O)oc2cc(N(C)C)ccc12)S(=O)(=O)c1ccc(N)cc1 | – | 0.0751 | – | 572 | 18.4 | –
19 | COc1ccc(S(=O)(=O)N(CC(C)C)C[C@@H](O)[C@H](Cc2ccccc2)NC(=O)Oc2ccc3c(C)cc(=O)oc3c2)cc1 | – | 0.16 | > 1000 | – | – | –
20 | COc1ccc2cc(C(=O)N[C@@H](Cc3ccccc3)[C@H](O)CN(CC(C)C)S(=O)(=O)c3ccc(N)cc3)c(=O)oc2c1 | – | 0.102 | – | 706 | 23.2 | –
21 | CC(C)CN(C[C@@H](O)[C@H](Cc1ccccc1)NC(=O)c1ccc2oc(=O)ccc2c1)S(=O)(=O)c1ccc(N)cc1 | 98.7 | 0.0004 | – | 398 | 5.61 | –
22 | COc1ccc2c(CC(=O)N[C@@H](Cc3ccccc3)[C@H](O)CN(CC(C)C)S(=O)(=O)c3ccc(N)cc3)cc(=O)oc2c1 | – | 0.0154 | – | 411 | 7.72 | –
23 | CC(C)CN(C[C@@H](O)[C@H](Cc1ccccc1)NC(=O)Cc1cc(=O)oc2cc(O)ccc12)S(=O)(=O)c1ccc(N)cc1 | 17.9 | 0.0379 | > 1000 | – | – | –
24 | COc1ccc(S(=O)(=O)N(CC(C)C)C[C@@H](O)[C@H](Cc2ccccc2)NC(=O)Cc2cc(=O)oc3cc(N(C)C)ccc23)cc1 | – | 0.211 | – | 355 | 43.8 | –
25 | COc1ccc2cc(C(=O)N[C@@H](Cc3ccccc3)[C@H](O)CN(CC(C)C)S(=O)(=O)c3ccc([N+](=O)[O-])cc3)c(=O)oc2c1 | – | 0.221 | > 1000 | – | 0.45 | –
26 | COc1ccc(S(=O)(=O)N(CC(C)C)C[C@@H](O)[C@H](Cc2ccccc2)NC(=O)Cc2cc(=O)oc3cc(OC)ccc23)cc1 | – | 0.0155 | – | 242 | 17.7 | –
27 | Cc1cc(=O)oc2cc(OC(=O)N[C@@H](Cc3ccccc3)[C@H](O)CN(CC(C)C)S(=O)(=O)c3ccc([N+](=O)[O-])cc3)ccc12 | – | 1.02 | > 1000 | – | – | –
28 | COc1ccc(S(=O)(=O)N(CC(C)C)C[C@@H](O)[C@H](Cc2ccccc2)NC(=O)c2cc3ccccc3oc2=O)cc1 | – | 0.0728 | – | 474 | 44.8 | –
29 | O=C1Nc2ccc(Cl)cc2[C@@](C#CC2CC2)(C(F)(F)F)O1 [EFAVIRENZ] | 100 | – | – | – | – | –
30 | Cc1ccnc2c1NC(=O)c1cccnc1N2C1CC1 [NEVIRAPINE] | – | – | – | – | – | 77
